Activity calls are given as the source filed them. The calls are words filed in the database; no cut-off is given here.
Assays:
[1] = Cytotoxicity against hamster BHK cells; type: cell-based, Mesocricetus auratus
dengue virus type 2 [2] = test: Antiviral activity against Dengue virus 2 infected in BHK-D2RepT replicon systems assessed as inhibition of viral replication after 24 hrs by luciferase reporter gene assay; type: functional, organism-based
Summary of the method: (§1)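 BHK-D2RepT replicon cells, kept in MEM with 10% FBS and 200 μg/mL G418, were preseeded 24 h without G418. Compounds were diluted from DMSO stock into MEM, with final DMSO <0.2% (v/v), and incubated 24 h. Medium was then replaced and firefly luciferase read. Inhibition was expressed as a percentage of the no-compound luciferase signal.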

[3] = Selectivity index, ratio of CC50 for hamster BHK cells to EC50 for Dengue virus 2; type: toxicity, cell-based; conditions: read-out: Ratio CC50/EC50
dengue virus type 2 [4] = test: Antiviral activity against Dengue virus 2 infected in BHK-D2RepT replicon systems assessed as inhibition of viral multiplication after 24 hrs by luciferase reporter gene assay; type: functional, organism-based; summary of the method: as §1
[5] = AUC (0 to infinity) in rat at 10 mg/kg, iv administered as single dose; type: ADME, organism-based; parameters: time infinity, dose 10 mg/kg, route intravenous; conditions: plasma
Summary of the method: (§2)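 Rats received one dose, either oral at 20 mg/kg or intravenous at 10 mg/kg. Plasma concentration of the compound was followed over time after dosing. AUC was taken as the area under the plasma concentration–time curve from time zero to infinity.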

[6] = Plasma clearance in rat at 10 mg/kg, iv administered as single dose; type: ADME, organism-based; parameters: dose 10 mg/kg, route intravenous
Summary of the method: (§3)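 Rats received a single dose of 20 mg/kg orally or 10 mg/kg intravenously. Plasma concentration–time profiles gave AUC0→∞, MRT, t1/2, Tmax, Cmax, clearance, terminal volume of distribution and oral bioavailability.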

[7] = Cmax in rat at 20 mg/kg, po administered as single dose measured 2 hrs post dose; type: ADME, organism-based; parameters: dose 20 mg/kg, route oral; conditions: in vivo; summary of the method: as §3
dengue virus type 2 [8] = test: Antiviral activity against Dengue virus 2
[9] = Mean residence time in rat at 20 mg/kg, po administered as single dose; type: ADME, organism-based; parameters: dose 20 mg/kg, route oral; conditions: in vivo; summary of the method: as §3
[10] = Tmax in rat at 20 mg/kg, po administered as single dose; type: ADME, organism-based; parameters: dose 20 mg/kg, route oral; conditions: in vivo; summary of the method: as §3
dengue virus type 2 [11] = test: Antiviral activity against Dengue virus 2 NGC infected in forest mosquito C6/36 cells assessed as inhibition of virus-induced cytopathic effect after 48 hrs by optical microscopy; type: functional, organism-based
Summary of the method: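 DENV-2 NGC strain was grown in C6/36 cells and titered. C6/36 cells were preseeded overnight and then infected at MOI 0.01, allowing several rounds of replication that produce syncytia.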

dengue virus type 2 [12] = test: Antiviral activity against Dengue virus 2 infected in BHK-D2RepT replicon systems assessed as […] after 24 hrs by luciferase reporter gene assay; type: functional, organism-based
Summary of the method: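 BHK-D2RepT DENV-2 replicon cells carrying a luciferase reporter are kept in MEM with 10% FBS and 200 μg/mL G418, then preseeded 24 h without G418. Compound from DMSO stock is diluted in MEM (final DMSO <0.2% v/v) and incubated 24 h. Medium is replaced and firefly luciferase read. Inhibition is expressed as percent of no-compound luciferase signal.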

[13] = Half life in rat at 20 mg/kg, po administered as single dose; type: ADME, organism-based; parameters: dose 20 mg/kg, route oral; conditions: in vivo; summary of the method: as §3
[14] = Mean residence time in rat at 10 mg/kg, iv administered as single dose; type: ADME, organism-based; parameters: dose 10 mg/kg, route intravenous; conditions: in vivo; summary of the method: as §3
[15] = Oral bioavailability in rat at 20 mg/kg administered as single dose; type: ADME, organism-based; conditions: in vivo; summary of the method: as §3
[16] = Apparent volume of distribution in rat at 10 mg/kg, iv administered as single dose; type: ADME, organism-based; parameters: dose 10 mg/kg, route intravenous; conditions: in vivo, read-out: Vz; summary of the method: as §3
[17] = target: Voltage-gated inwardly rectifying potassium channel KCNH2 (Homo sapiens, UniProt Q12809); test: Inhibition of human ERG expressed in HEK293 cells by patch clamp assay; type: cell-based
Chain of Voltage-gated inwardly rectifying potassium channel KCNH2 (Q12809 whole entry): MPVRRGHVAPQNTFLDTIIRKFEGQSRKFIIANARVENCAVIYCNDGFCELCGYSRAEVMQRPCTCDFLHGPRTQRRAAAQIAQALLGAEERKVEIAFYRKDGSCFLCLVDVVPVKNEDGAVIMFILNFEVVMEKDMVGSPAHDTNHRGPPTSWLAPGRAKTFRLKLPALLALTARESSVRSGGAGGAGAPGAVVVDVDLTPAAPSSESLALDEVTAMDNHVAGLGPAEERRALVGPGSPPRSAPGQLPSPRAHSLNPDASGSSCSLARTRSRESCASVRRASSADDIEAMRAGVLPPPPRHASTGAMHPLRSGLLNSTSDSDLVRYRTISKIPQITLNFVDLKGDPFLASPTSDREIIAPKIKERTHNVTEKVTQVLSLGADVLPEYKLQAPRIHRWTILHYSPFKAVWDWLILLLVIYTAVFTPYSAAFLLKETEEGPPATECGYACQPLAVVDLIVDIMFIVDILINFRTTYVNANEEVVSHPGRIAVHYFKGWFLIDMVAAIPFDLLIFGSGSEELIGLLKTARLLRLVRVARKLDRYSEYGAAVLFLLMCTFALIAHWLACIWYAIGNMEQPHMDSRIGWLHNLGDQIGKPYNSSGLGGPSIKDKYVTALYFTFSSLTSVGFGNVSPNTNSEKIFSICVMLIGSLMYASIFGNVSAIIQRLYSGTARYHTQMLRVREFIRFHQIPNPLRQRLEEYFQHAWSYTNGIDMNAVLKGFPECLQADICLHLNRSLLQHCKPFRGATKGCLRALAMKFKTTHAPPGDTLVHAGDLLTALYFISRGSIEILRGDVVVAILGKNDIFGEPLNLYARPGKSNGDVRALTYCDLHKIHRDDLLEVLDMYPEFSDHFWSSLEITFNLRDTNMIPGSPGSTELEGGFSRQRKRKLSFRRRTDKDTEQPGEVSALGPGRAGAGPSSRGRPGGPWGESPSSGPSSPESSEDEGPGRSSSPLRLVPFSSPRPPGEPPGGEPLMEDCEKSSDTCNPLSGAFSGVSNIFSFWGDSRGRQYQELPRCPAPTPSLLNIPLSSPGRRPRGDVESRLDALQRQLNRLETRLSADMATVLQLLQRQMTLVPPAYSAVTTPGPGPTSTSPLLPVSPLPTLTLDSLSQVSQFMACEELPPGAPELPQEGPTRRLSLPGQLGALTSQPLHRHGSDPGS
Summary of the method: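 hERG (IKr) potassium channel currents in HEK-293 cells were recorded by patch clamp.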

[18] = Half life in rat at 10 mg/kg, iv administered as single dose; type: ADME, organism-based; parameters: dose 10 mg/kg, route intravenous; conditions: in vivo; summary of the method: as §3
dengue virus type 2 [19] = test: Antiviral activity against Dengue virus 2 infected in BHK-D2RepT replicon systems assessed as inhibition of viral expression after 24 hrs by luciferase reporter gene assay; type: functional, organism-based; summary of the method: as §1
[20] = AUC (0 to infinity) in rat at 20 mg/kg, po administered as single dose; type: ADME, organism-based; parameters: time infinity, dose 20 mg/kg, route oral; conditions: plasma; summary of the method: as §2

Row | SMILES | CC50 [1] | EC50 (dengue virus type 2 [2]) | selectivity ratio [3] | further results
1 | Nc1nc(N)c2cc(Oc3ccccc3)ccc2n1 | > 10000 nM | > 10000 nM | – | –
2 | CCCCOc1cccc2nc(N)nc(N)c12 | > 10000 nM | 36 nM | > 200 | –
3 | Nc1nc(N)c2ccc(Oc3ccccc3)cc2n1 | > 10000 nM | > 10000 nM | – | –
4 | COc1ccc2nc(N)nc(N)c2c1 | > 10000 nM | > 10000 nM | – | –
5 | CC(C)(C)COc1cccc2nc(N)nc(N)c12 | 650 nM | 80 nM | 8.1 | –
6 | CC(C)(C)Sc1cccc2nc(N)nc(N)c12 | 5300 nM | 900 nM | 5.9 | –
7 | Nc1nc(N)c2c(OC3CCCC3)cccc2n1 | > 10000 nM | 7.4 nM | > 1000 | –
8 | COc1cccc2c(N)nc(N)nc12 | > 10000 nM | 5400 nM | > 1.9 | –
9 | Nc1nc(N)c2c(OC3CCCCC3)cccc2n1 | > 10000 nM | 130 nM | > 76.9 | –
10 | Nc1nc(N)c2c(F)cccc2n1 | > 10000 nM | > 10000 nM | – | –
11 | CC(C)(C)S(=O)(=O)c1cccc2nc(N)nc(N)c12 | > 10000 nM | > 10000 nM | – | –
12 | Nc1nc(N)c2c(Oc3ccccc3)cccc2n1 | > 10000 nM | 29 nM | > 300 | –
13 | CCOc1cccc2nc(N)nc(N)c12 | > 10000 nM | 37 nM | > 200 | –
14 | COc1ccc2c(N)nc(N)nc2c1 | > 10000 nM | > 10000 nM | – | –
15 | COc1cccc2nc(N)nc(N)c12 | > 10000 nM | 150 nM | > 66.7 | –
16 | Nc1nc(N)c2ccccc2n1 | > 10000 nM | > 10000 nM | – | –
17 | CN(C)c1cccc2nc(N)nc(N)c12 | > 10000 nM | 3300 nM | > 3 | –
18 | CCCCCCCCOc1cccc2nc(N)nc(N)c12 | 730 nM | 180 nM | 4.1 | –
19 | CC(C)(C)Oc1cccc2nc(N)nc(N)c12 | > 10000 nM | 2.8 nM | > 1000 | Activity (dengue virus type 2 [4]): Active; AUC(0-inf) [5]: 1560 ng·h/mL; clearance [6]: 6.56 mL/min/kg; Cmax [7]: 249 ng/mL; Activity (dengue virus type 2 [8]): Active; MRT [9]: 7.2 h; Tmax [10]: 2 h; Activity (dengue virus type 2 [11]): Active; EC50 (dengue virus type 2 [12]): < 50 nM; half-life [13]: 5 h; MRT [14]: 1.8 h; bioavailability [15]: 69%; Vd [16]: 11.7 L/kg; IC50 [17]: 20200 nM; half-life [18]: 1.3 h; Activity (dengue virus type 2 [19]): Active; AUC(0-inf) [20]: 2220 ng·h/mL
20 | Nc1nc(N)c2c(OCc3ccccc3)cccc2n1 | > 10000 nM | 39 nM | > 200 | –
21 | Nc1nc(N)c2c(N3CCCC3)cccc2n1 | 1200 nM | 150 nM | 8 | –
22 | Nc1nc(N)c2cccc(Oc3ccccc3)c2n1 | 550 nM | 60 nM | 9.2 | –
23 | CC(C)(C)Nc1cccc2nc(N)nc(N)c12 | 2500 nM | 9.2 nM | > 200 | –
24 | Nc1nc(N)c2c(OCC(F)(F)F)cccc2n1 | > 10000 nM | 7.9 nM | > 1000 | –
